# Screening results (PubChem)
# An excerpt weighted towards active compounds, which were near 6% of everything screened.
# PostGolgi ctrl: inhibits growth of the yeast control strain; efflux-deficient yeast background strain, growth absorbance A615, 16 h; hit rate 5% among 98,000; inhibition, % at 10 µM
# EphB4 antag: EphB4-ephrin-B2 interaction antagonism; P54760; EphB4 LBD / TNYL-RAW-Alexa532 peptide, fluorescence polarization; inhibition, % at 7 µM; hit rate 0.15% among 97,000;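 active means inhibition above the screen-wide mean inhibition plus 3 SD, cut at about 15% in these data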;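 further: 0% = DMSO wells and 100% = excess unlabeled TNYL-RAW peptide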
# Target sequence (P54760 whole entry, looked up, the tested form may be a part): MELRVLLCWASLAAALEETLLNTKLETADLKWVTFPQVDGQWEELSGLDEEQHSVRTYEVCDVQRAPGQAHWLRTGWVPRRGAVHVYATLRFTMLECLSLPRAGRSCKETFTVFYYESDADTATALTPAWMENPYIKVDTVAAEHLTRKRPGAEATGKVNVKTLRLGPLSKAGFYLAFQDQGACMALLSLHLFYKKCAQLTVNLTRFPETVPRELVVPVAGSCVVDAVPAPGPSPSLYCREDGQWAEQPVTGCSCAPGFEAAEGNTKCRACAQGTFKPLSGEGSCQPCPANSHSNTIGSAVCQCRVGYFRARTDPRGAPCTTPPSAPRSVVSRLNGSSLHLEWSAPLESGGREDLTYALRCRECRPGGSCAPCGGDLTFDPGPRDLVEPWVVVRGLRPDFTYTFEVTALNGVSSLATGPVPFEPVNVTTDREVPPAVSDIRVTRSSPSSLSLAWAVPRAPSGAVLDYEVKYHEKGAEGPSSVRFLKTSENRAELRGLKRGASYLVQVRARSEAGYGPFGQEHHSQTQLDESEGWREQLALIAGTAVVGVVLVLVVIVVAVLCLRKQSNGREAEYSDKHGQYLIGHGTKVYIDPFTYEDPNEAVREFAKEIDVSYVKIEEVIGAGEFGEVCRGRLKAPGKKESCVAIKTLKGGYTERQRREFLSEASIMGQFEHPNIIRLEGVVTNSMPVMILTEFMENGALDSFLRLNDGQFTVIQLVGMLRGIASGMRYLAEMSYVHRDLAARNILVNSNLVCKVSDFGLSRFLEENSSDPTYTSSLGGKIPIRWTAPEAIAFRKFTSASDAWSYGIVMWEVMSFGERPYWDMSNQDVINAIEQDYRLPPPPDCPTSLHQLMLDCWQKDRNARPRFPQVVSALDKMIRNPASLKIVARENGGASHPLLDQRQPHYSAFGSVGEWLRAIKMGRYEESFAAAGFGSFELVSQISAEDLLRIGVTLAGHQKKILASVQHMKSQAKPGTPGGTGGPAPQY
# PostGolgi yeast: growth inhibition of a yeast mutant, post-Golgi transport screen. post-Golgi transport phenotypic cell assay. AID 739. inhibition, % at 10 µM. hit rate 0.9% among 98,000;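 further: yeast cells grown in 1536-well plates; yeast grown about 18 h at 30C before absorbance read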
# tolC growth inh: E. coli tolC mutant growth inhibition; hit rate 2.2% among 65,000; growth inhibition, % at 10 µM (by protocol); E. coli BW25113 tolC mutant growth, OD615;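 active means growth inhibition at or above a cutoff equal to the mean over every tested compound plus 3 SD, cut at about 60% in these data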;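 further: growth measured after 20 h incubation at 37 °C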
#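 Test system: tolC-deleted E. coli BW25113 | Medium: LB with kanamycin 50 µg/mL | Compound dosing: Single concentration, 10 µM final per compound | Schedule: 37 °C, 20 h exposure | Measured by: OD at 615 nm | Evaluation: Percent growth inhibition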
# E coli WT exp: blocks growth of wild type E. coli BW25113; OD600 absorbance; growth inhibition, % at 100 µM; hit rate 0.15% among 98,000;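 active means growth inhibition above about 50% at one test dose, limit read from the data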;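 further: growth measured after 20 h incubation at 37 °C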
# An asterisk follows results filed as active; . = no result shown; [ ] = remark or other dose. Unless noted, no stated cut-off is given here; in the data, active means inhibition above about 30%; inactive means the rest.
SMILES,PostGolgi ctrl,EphB4 antag,PostGolgi yeast,tolC growth inh,E coli WT exp
Cc1cc(/N=C/C=C2\N(C)c3ccccc3C2(C)C)n(CCC#N)n1,5.6,-3.0,-2.2,14.1,-2.0
Cc1cccc(N2CCN(C(=O)c3ccc(NS(=O)(=O)c4c(C)noc4C)cc3)CC2)c1C,14.3,5.8,5.3,84.0*,-12.0
CCn1cc(C(=O)NCc2cccc(F)c2)c(=O)c2cc(F)c(N3CCN(C(=O)c4ccco4)CC3)cc21,13.9,-10.1,-3.9,.,91.0*
c1ccc(-n2c(SCc3nc(-c4cccs4)no3)nnc2-c2ccco2)cc1,34.1*,6.9,-5.3,22.8,-8.0
CC(CNC(=O)CC(C)(C)C)NC(=O)CC(C)(C)C (centres undefined),.,2.4,.,.,.
OCCOCCn1c2ccccc2c2ccccc21,-11.5,6.3,-2.5,7.1,-2.0
C/C(N)=C(/C#N)C(=O)CSc1nnc(COc2ccccc2Cl)o1,11.3,3.5,-7.8,3.7,-2.0
CCOCCCNC(=O)c1cc(C)nn1-c1ccccc1,5.1,.,-5.5,-11.2,0.0
O=C(Oc1c(Cl)cc(Cl)c2cccnc12)c1ccco1,31.1*,4.2,6.4,.,100.0*
CCCCCC(=O)N1CC2(CC)CN(C(=O)CCCCC)CC(CC)(C1)C2=O,.,.,.,2.1,.
N#C/C(C(=O)N1CCOCC1)=C1/SC(Cc2ccccc2)C(=O)N1c1ccccc1 (centres undefined),-0.6,7.6,6.1,14.7,3.0
CN(C)C(=O)NC(Nc1ccc(Cl)cc1Cl)C(Cl)(Cl)Cl (centres undefined),9.3,-5.0,6.7,.,11.0
N=c1cc(C2(O)CCCCC2)n2c(nc3ccccc32)s1,5.4,3.5,7.3,-1.8,6.0
Oc1ccc2ccccc2c1C=Nc1ccccc1-c1nc2ccccc2[nH]1,16.9,0.0,1.1,.,6.0
Cc1ccc(NC(=O)N(C2CCCCC2)C(C)c2cccnc2)cc1C (centres undefined),90.4*,-4.0,99.0*,.,-1.0
COc1ccc(C2CC2/C(=N/OC(=O)c2cccs2)c2ccccc2)cc1 (centres undefined),40.2*,-2.9,20.0,.,-6.0
Cc1nn(Cc2ccc(C(=O)Nc3ccccc3C(F)(F)F)o2)c(C)c1Br,34.4*,0.9,0.9,.,-5.0
CCOC(=O)N1CCN(C(=O)CN(c2cccc(C(F)(F)F)c2)S(=O)(=O)c2ccccc2)CC1,9.3,1.7,-4.1,17.0,2.0
CCOC(=O)c1c(C)[nH]c(C)c1C(=O)COC(=O)[C@@H](NC(=O)c1ccccc1OCC)C(C)C,-0.1,-0.7,0.7,.,-3.0
COC(=O)c1c(C)oc2c1cc(NS(=O)(=O)c1cccs1)c1ccccc12,37.7*,0.1,-0.3,.,-3.0
CCOc1ccc(OCC)c(NC(=O)C2CCCN(c3nc(C)cc(C)n3)C2)c1 (centres undefined),26.4,.,-2.5,10.4,-11.0
c1ccc(-c2n[nH]nc2-c2ccccc2)cc1,30.0*,4.4,23.1,35.5,9.0
CCCn1c(Cc2ccccc2)nnc1SCC(=O)N1CCOCC1,30.1*,1.1,6.4,.,6.0
Cc1ccc(-c2nnc(N3CCN(C(=O)COc4ccccc4)CC3)c3ccccc23)cc1,49.6*,-2.8,-1.4,.,-7.0
Cc1ccc(N(CN2CCCC2=O)C(=O)c2ccc(OC(C)C)cc2)cc1,31.8*,4.7,-1.0,5.8,-12.0
SMILES,PostGolgi ctrl,EphB4 antag,PostGolgi yeast,tolC growth inh,E coli WT exp
O=C(NCCc1csc(-c2ccccc2)n1)c1ccc(Br)o1,34.5*,-8.7,-5.6,.,6.0
Cc1ccc(S(=O)(=O)NCCSc2nnnn2-c2ccccc2)cc1,.,-9.6,.,.,.
Cc1c2cc(O)c(=O)cc-2oc2cc(O)c(O)cc12,12.1,48.5*[fluorescence artefact?],-6.3,.,4.0
COc1ccc(Cl)cc1NC(=O)CN(C(=O)c1ccco1)C1CCCCC1,40.6*,-2.0,-0.9,11.5,0.0
O=C(Nc1ccc(Br)cc1)c1ccc(N2C(=O)C3CC=C(Cl)CC3C2=O)cc1 (centres undefined),-5.5,-8.9,2.2,.,-6.0
COc1ccc(Nc2nc3c(c(=O)n(C)c(=O)n3C)n2CCO)cc1,2.5,.,-3.3,-21.4,-5.0
COCCn1c(SCC(=O)N2CCCCC2)nc2ccccc2c1=O,10.2,-1.3,14.3,-2.6,-3.0
Cc1cccc(C)c1NC(=O)C(=O)NCc1ccccn1,16.7,7.8,-3.8,.,8.0
O=C(CSc1nc(Cc2ccccc2)nc2ccccc12)c1ccc2c(c1)OCCO2,16.9,-2.9,20.1,.,-4.0
COc1cc(NS(=O)(=O)c2ccc(Br)s2)cc(OC)c1,14.0,2.4,-12.7,34.2,-2.0
CNc1nc(Nc2ccc(C(C)=O)cc2)nc(OC(C(F)(F)F)C(F)(F)F)n1,30.2*,-2.1,7.5,67.2*,-3.0
CNc1nc(SCc2ccccc2Cl)nc2c1CCCC2,44.9*,2.5,16.5,.,-9.0
COc1ccc(C)cc1NC(=O)CN1CCN(S(=O)(=O)c2ccc(Br)cc2)CC1,46.3*,-1.0,1.0,-5.7,0.0
O=C(Nc1sc2c(c1C(=O)NC1CC1)CCCCCC2)c1ccco1,57.3*,-3.1,16.1,7.7,-8.0
